One experiment has as its system Haemophilus influenzae. The experiment is described as follows: Antimicrobial activity against Haemophilus influenzae ATCC 19418 after 24 hrs by two-fold broth dilution method. Type of experiment: functional. Particulars: ATCC 19418, 24 h. The procedure, abridged: (§1)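 Bacteria were cultivated on Mueller Hinton medium and inoculated at 5·10⁵ bacteria/mL. Compounds were dissolved in DMSO, with DMSO loaded as the negative control. Samples were incubated at 37 °C for 24 h. The dilution susceptibility method followed the NCCLS standard for aerobically growing bacteria.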

Experiment [1] has as its system Aspergillus niger. Kind of experiment: Antimicrobial activity against Aspergillus niger ATCC 6275 up to 100 ug/ml after 48 hrs by two-fold broth dilution method. The format is functional, organism-based. The procedure, abridged: (§2)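 Fungi (yeasts C. tropicalis and S. cerevisiae, mould A. niger) grown in Sabouraud dextrose broth. Inoculum was 1·10³ fungi/mL. Compounds were dissolved in DMSO, which was also loaded as the negative control. Incubation was 30 °C for 48 h. The broth dilution method followed NCCLS reference methods for yeasts and filamentous fungi.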
On the technique in general: In broth dilution the organism is exposed to a series of concentrations in liquid medium.

The test system of a further experiment is Escherichia coli. The experiment is described as follows: Antimicrobial activity against Escherichia coli ATCC 8739 after 24 hrs by two-fold broth dilution method. The format is functional. Particulars: ATCC 8739, 24 h. The procedure, abridged: as §1
For experiment [2], the system named is Candida tropicalis. The experiment is described as follows: Antimicrobial activity against Candida tropicalis ATCC 1369 up to 100 ug/ml after 48 hrs by two-fold broth dilution method. The format is functional, organism-based. The procedure, abridged: as §2
A further experiment relates to Staphylococcus aureus. The experiment is described as follows: Antimicrobial activity against Staphylococcus aureus ATCC 6538 after 24 hrs by two-fold broth dilution method. The conditions noted are these: ATCC 6538, 24 h. Type of experiment: functional. The procedure, abridged: as §1
The test system of the next experiment is Bacillus spizizenii. The experiment is described as follows: Antimicrobial activity against Bacillus subtilis ATCC 6633 after 24 hrs by two-fold broth dilution method. The format is functional. The conditions noted are these: ATCC 6633, 24 h. In short, it runs like this: as §1
The subject of experiment [3] is Saccharomyces cerevisiae. The experiment is described as follows: Antimicrobial activity against Saccharomyces cerevisiae ATCC 9763 up to 100 ug/ml after 48 hrs by two-fold broth dilution method. Type of experiment: functional, organism-based. In short, it runs like this:
as §2

Experiment [4] deals with Aspergillus niger. The experiment is described as follows: Antimicrobial activity against Aspergillus niger ATCC 6275 after 48 hrs by two-fold broth dilution method. The format is functional. Particulars: ATCC 6275, 48 h. The procedure, abridged: as §2
Experiment [5] concerns Candida tropicalis. The experiment is described as follows: Antimicrobial activity against Candida tropicalis ATCC 1369 after 48 hrs by two-fold broth dilution method. The conditions noted are these: ATCC 1369, 48 h. Type of experiment: functional. The procedure, abridged:
as §2

Experiment [6] deals with Saccharomyces cerevisiae. Kind of experiment: microbe, parasite or virus in culture. Particulars: ATCC 9763, 48 h.

The values that follow come from ChEMBL document CHEMBL3351260, “A new efficient route to 7-aryl-6-fluoro-8-nitroquinolones as potent antibacterial agents” (2014).

≈ marks a conversion by molar mass, not a printed value. Calls of active or inactive are those of the source. No cut-off for these calls is given here.

Take `O=C(O)c1cn(C2CC2)c2c([N+](=O)[O-])c(-c3ccc(F)cc3)c(F)cc2c1=O`: the MIC amounted to 70 ng/mL (≈ 0.181 µM) with Haemophilus influenzae, 3000 ng/mL (≈ 7.77 µM) with Escherichia coli, 150 ng/mL (≈ 0.388 µM) in the experiment on Staphylococcus aureus and 15 ng/mL (≈ 0.0388 µM) against Bacillus spizizenii. Moreover, the outcome with Aspergillus niger [1], with Candida tropicalis [2] and with Saccharomyces cerevisiae [3] was inactive.
With `Cc1ccc(-c2c(F)cc3c(=O)c(C(=O)O)cn(C4CC4)c3c2[N+](=O)[O-])cc1`, the MIC with Haemophilus influenzae turned out to be 30 ng/mL (≈ 0.0785 µM); in the experiment on Escherichia coli, 3000 ng/mL (≈ 7.85 µM); in the experiment with Staphylococcus aureus, 150 ng/mL (≈ 0.392 µM); against Bacillus spizizenii, 15 ng/mL (≈ 0.0392 µM). Moreover, the result in the experiment on Aspergillus niger [1], with Candida tropicalis [2] and in the experiment with Saccharomyces cerevisiae [3] was inactive.
Regarding `COc1c(C)cc(-c2c(F)cc3c(=O)c(C(=O)O)cn(C4CC4)c3c2[N+](=O)[O-])cc1C`, the MIC worked out at 15 ng/mL (≈ 0.0352 µM) with Haemophilus influenzae, 25000 ng/mL (≈ 58.6 µM) against Escherichia coli, 3 ng/mL (≈ 0.00704 µM) in the experiment on Staphylococcus aureus and 0.07 ng/mL (≈ 0.000164 µM) against Bacillus spizizenii. Besides, the outcome in the experiment on Aspergillus niger [1], with Candida tropicalis [2] and in the experiment with Saccharomyces cerevisiae [3] was inactive.
Turning to `COc1ccc(-c2c(F)cc3c(=O)c(C(=O)O)cn(C4CC4)c3c2[N+](=O)[O-])cc1`, the MIC with Haemophilus influenzae came to 150 ng/mL (≈ 0.377 µM); in the experiment on Escherichia coli it was 25000 ng/mL (≈ 62.8 µM); with Staphylococcus aureus it was 150 ng/mL (≈ 0.377 µM); in the experiment on Bacillus spizizenii, 30 ng/mL (≈ 0.0753 µM). Besides, the result with Aspergillus niger [1], in the experiment with Candida tropicalis [2] and in the experiment on Saccharomyces cerevisiae [3] was inactive.
For `O=C(O)c1cn(C2CC2)c2c([N+](=O)[O-])c(-c3ccccc3)c(F)cc2c1=O`, the MIC was determined as 150 ng/mL (≈ 0.407 µM) against Haemophilus influenzae, 3000 ng/mL (≈ 8.15 µM) against Escherichia coli, 150 ng/mL (≈ 0.407 µM) in the experiment with Staphylococcus aureus and 15 ng/mL (≈ 0.0407 µM) in the experiment on Bacillus spizizenii. The result with Aspergillus niger [1], in the experiment with Candida tropicalis [2] and in the experiment on Saccharomyces cerevisiae [3] was inactive.
As to `Clc1ccc(COC(Cn2ccnc2)c2ccc(Cl)cc2Cl)c(Cl)c1` (stereo unspecified) [MICONAZOLE], the results for the MIC with Aspergillus niger [4], with Candida tropicalis [5] and against Saccharomyces cerevisiae [6] were 3000 ng/mL (≈ 7.21 µM), 6000 ng/mL (≈ 14.4 µM) and 12000 ng/mL (≈ 28.8 µM), respectively. In addition, the result with Aspergillus niger [1], with Candida tropicalis [2] and in the experiment on Saccharomyces cerevisiae [3] was inactive.
